Measurements from ChEMBL document CHEMBL4699389, “Design and synthesis of a bivalent probe targeting the putative mu opioid receptor and chemokine receptor CXCR4 heterodimer” (RSC Med Chem, 2020).
Active and inactive are the calls of the source. The rule behind the calls is not given here.

Assays:
[1] = target: T1, C-X-C chemokine receptor type 4 (Homo sapiens, UniProt P61073); test: Binding affinity to CXCR4 (unknown origin) expressed in CHO cells incubated for 40 mins by immunofluorescence assay; assay type: cell-based
T1 sequence (P61073 whole entry): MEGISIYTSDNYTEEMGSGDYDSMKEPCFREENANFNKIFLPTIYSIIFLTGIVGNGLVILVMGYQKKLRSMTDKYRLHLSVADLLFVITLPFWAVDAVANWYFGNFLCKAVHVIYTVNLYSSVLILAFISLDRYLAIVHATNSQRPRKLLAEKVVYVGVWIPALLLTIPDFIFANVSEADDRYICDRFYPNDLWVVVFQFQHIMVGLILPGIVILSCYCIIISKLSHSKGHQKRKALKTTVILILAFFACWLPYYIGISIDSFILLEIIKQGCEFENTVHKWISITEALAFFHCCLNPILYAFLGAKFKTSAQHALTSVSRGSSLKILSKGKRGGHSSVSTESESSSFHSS
In short: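 Trypsinized CHO-CXCR4 cells (5×10⁵ per well) in FACS buffer (0.5% BSA, 0.05% azide in PBS). Incubated 40 min on ice with mouse anti-human CD184 (1:2000) plus graded compound concentrations, then with anti-mouse IgG-FITC (1:1000) for 30 min on ice. IC50 from at least three independent experiments.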

[2] = target: T1, C-X-C chemokine receptor type 4; test: Agonist activity at […] (unknown origin) expressed in HOS cells assessed as increase in calcium influx incubated for 15 mins by Fluo-4AM dye based fluorescence assay; assay type: functional, cell-based
In short: (§1)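 Cells transiently transfected with Gqi5 (Lipofectamine 2000), plated at […] per well and grown to confluence. At 48 h post-transfection, loaded with fluo-4 AM plus probenecid in HBSS-HEPES-Ca-Mg buffer for 45 min. Ligands tested alone at 0.3 nM to 3 μM. Ca²⁺ followed as RFU for 90 s on FlexStation3. Triplicate doses, at least 4 repeats.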

[3] = target: T1, C-X-C chemokine receptor type 4; test: Antagonist activity at CXCR4 (unknown origin) expressed in HOS cells assessed as decrease in SDF1-induced calcium influx incubated for 15 mins followed by SDF1 stimulation and measured after 90 sec by Fluo-4AM dye based fluorescence assay; assay type: functional, cell-based
In short: (§2)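 Gqi5-transfected cells, 48 h post-transfection, loaded with fluo-4 AM/probenecid for 45 min. Pre-incubated 15 min with compound at varying concentrations, then agonist added: SDF-1 for CXCR4-HOS, DAMGO for MOR-CHO. RFU read for 90 s on FlexStation3. IC50 from peak values by non-linear regression. Triplicate doses, at least 4 repeats.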

Mu-type opioid receptor [4] = target: T2, Mu-type opioid receptor (Mus musculus, UniProt P42866); test: Displacement of [3H]-NLX from mouse MOR expressed in CHO cells incubated for 1.5 hrs by radioligand binding assay; assay type: cell-based
T2 sequence (P42866 whole entry): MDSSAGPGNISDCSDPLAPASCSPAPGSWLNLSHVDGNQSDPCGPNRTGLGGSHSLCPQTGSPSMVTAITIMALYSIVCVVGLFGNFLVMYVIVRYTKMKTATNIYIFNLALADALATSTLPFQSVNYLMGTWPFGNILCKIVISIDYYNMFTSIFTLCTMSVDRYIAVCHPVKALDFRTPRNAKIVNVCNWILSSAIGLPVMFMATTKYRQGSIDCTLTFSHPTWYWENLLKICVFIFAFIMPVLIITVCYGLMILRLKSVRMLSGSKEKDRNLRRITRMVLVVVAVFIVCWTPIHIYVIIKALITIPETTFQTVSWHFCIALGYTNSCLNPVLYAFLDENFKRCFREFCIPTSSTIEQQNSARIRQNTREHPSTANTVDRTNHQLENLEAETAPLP

[5] = target: Mu-type opioid receptor (Mus musculus) (UniProt P42866); test: Agonist activity at mouse MOR expressed in CHO cells assessed as increase in calcium influx incubated for 15 mins by Fluo-4AM dye based fluorescence assay; assay type: functional, cell-based; in short: as §1
Mu-type opioid receptor (Mus musculus), sequence (P42866 whole entry): as above

Mu-type opioid receptor [6] = target: T2, Mu-type opioid receptor; test: Antagonist activity at mouse MOR expressed in CHO cells assessed as decrease in DAMGO-induced calcium influx incubated for 15 mins followed by DAMGO stimulation and measured after 90 sec by Fluo-4AM dye based fluorescence assay; assay type: functional, cell-based; in short: as §2

Structure (SMILES) | IC50 [1] [nM] | Activity [2] | IC50 [3] [nM] | Ki (Mu-type opioid receptor [4]) [nM] | Activity [5] | IC50 (Mu-type opioid receptor [6]) [nM]
CNC(=O)COCC(=O)NCCCCCCNC(=O)COCC(=O)NC[C@H]1CC[C@H](/N=C(/NC2CCCCC2)SCC2=CSC3=NC(C)(C)CN23)CC1 | 74000 | inactive | 78300 |  |  | 
CNC(=O)COCC(=O)NCCCCCCNC(=O)COCC(=O)N[C@@H]1CC[C@@]2(O)[C@H]3Cc4ccc(O)c5c4[C@@]2(CCN3CC2CC2)[C@H]1O5 |  | inactive |  | 2 | inactive | 133
CC1(C)CN2C(CS/C(=N\[C@H]3CC[C@H](CNC(=O)COCC(=O)NCCCCCCNC(=O)COCC(=O)N[C@@H]4CC[C@@]5(O)[C@H]6Cc7ccc(O)c8c7[C@@]5(CCN6CC5CC5)[C@H]4O8)CC3)NC3CCCCC3)=CSC2=N1 | 17200 | inactive | 3300 | 25.4 | inactive | 61.9
